According to ChEMBL document CHEMBL3588770, “Novel spirohydantoin derivative as a potent multireceptor-active antipsychotic and antidepressant agent” (Bioorg Med Chem, 2015):
pKi: −log10 of the molar value.

What was measured:
D(2) dopamine receptor = D(2) dopamine receptor (Rattus norvegicus, UniProt P61169); assay: Displacement of [3H]spiperone from D2 receptor in rat striatum by liquid scintillation counting analysis
Method in brief: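 Rat striatal membranes with [3H]-spiperone. Compounds were tested in triplicate at 7–8 concentrations (10⁻¹¹–10⁻⁴). Ki values were calculated.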

[1] = biological target: 5-hydroxytryptamine receptor 7 (Homo sapiens) (UniProt P34969); assay: Displacement of [3H]LSD from human 5HT7 receptor expressed in CHO cells at 1 uM by scintillation counting analysis; assay type: cell-based
Method in brief: (§1)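 Extended binding screen run by a contract lab. Receptors were cloned human: 5-HT1A, 5-HT2A, 5-HT2C and H1 in HEK-293 cells; D1, α1, α2C and M3 in CHO cells; 5-HT6/7 and D2/3/4 in CHO cells. Radioligand displacement was done at a single 1.0E-06 concentration in duplicate. Results are mean % inhibition of control specific binding.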

[2] = biological target: 5-hydroxytryptamine receptor 2A (Homo sapiens) (UniProt P28223); assay: Displacement of [3H]ketanserin from human cloned 5HT2A receptor expressed in HEK293 cells at 1uM by scintillation counting analysis; assay type: cell-based; method in brief: as §1
[3] = biological target: T1, 5-hydroxytryptamine receptor 2C (Homo sapiens) (UniProt P28335); assay: Displacement of [3H]-mesulergine from human cloned 5HT2C receptor expressed in HEK293 cells at 1 uM by scintillation counting analysis; assay type: cell-based; method in brief: as §1
T1 sequence (whole entry): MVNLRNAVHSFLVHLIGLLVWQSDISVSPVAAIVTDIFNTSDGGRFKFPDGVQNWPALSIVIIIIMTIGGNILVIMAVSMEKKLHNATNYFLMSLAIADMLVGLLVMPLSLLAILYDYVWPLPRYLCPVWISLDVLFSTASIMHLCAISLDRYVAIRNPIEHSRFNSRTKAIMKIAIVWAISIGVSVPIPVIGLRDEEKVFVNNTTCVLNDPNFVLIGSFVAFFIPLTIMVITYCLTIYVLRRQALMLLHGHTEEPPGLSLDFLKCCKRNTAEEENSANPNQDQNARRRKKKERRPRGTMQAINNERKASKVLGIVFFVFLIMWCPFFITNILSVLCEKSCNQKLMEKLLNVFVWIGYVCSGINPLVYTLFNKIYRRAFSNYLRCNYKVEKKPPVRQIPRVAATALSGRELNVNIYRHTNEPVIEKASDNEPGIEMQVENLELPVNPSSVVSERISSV

[4] = biological target: Histamine H1 receptor (Homo sapiens) (UniProt P35367); assay: Displacement of [3H]-pyrilamine from human cloned H1 receptor expressed in HEK293 cells at 1 uM by scintillation counting analysis; assay type: cell-based; method in brief: as §1
[5] = biological target: D(3) dopamine receptor (Homo sapiens) (UniProt P35462); assay: Displacement of [3H]methylspiperione from human D3 receptor expressed in CHO cells at 1 uM by scintillation counting analysis; assay type: cell-based; method in brief: as §1
[6] = biological target: D(1A) dopamine receptor (Homo sapiens) (UniProt P21728); assay: Displacement of [3H]SCH23390 from human D1 receptor expressed in CHO cells at 1 uM by scintillation counting analysis; assay type: cell-based; method in brief: as §1
[7] = biological target: 5-hydroxytryptamine receptor 7 (Rattus norvegicus, UniProt P32305); assay: Displacement of [3H]-5-CT from 5-HT7 receptor in rat hypothalamic membrane by liquid scintillation analysis; assay type: cell membranes
Method in brief: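 Native rat membranes were used: hippocampus with [3H]-8-OH-DPAT (170 Ci/mmol) and 5-HT for non-specific binding; cortex with [3H]-ketanserin (88.0 Ci/mmol) and methysergide; hypothalamus with [3H]-5-CT (34.5 Ci/mmol) and 5-HT. Compounds were tested in triplicate at 7–8 concentrations (10⁻¹¹–10⁻⁴ M). Read-out was liquid scintillation counting. Ki came from nonlinear regression with Cheng-Prusoff, as the mean of at least two experiments.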

[8] = biological target: T2, Alpha-2C adrenergic receptor (Homo sapiens) (UniProt P18825); assay: Displacement of [3H]RX821002 from human alpha2C adrenergic receptor expressed in CHO cells at 1 uM by scintillation counting analysis; assay type: cell-based; method in brief: as §1
T2 sequence (whole entry): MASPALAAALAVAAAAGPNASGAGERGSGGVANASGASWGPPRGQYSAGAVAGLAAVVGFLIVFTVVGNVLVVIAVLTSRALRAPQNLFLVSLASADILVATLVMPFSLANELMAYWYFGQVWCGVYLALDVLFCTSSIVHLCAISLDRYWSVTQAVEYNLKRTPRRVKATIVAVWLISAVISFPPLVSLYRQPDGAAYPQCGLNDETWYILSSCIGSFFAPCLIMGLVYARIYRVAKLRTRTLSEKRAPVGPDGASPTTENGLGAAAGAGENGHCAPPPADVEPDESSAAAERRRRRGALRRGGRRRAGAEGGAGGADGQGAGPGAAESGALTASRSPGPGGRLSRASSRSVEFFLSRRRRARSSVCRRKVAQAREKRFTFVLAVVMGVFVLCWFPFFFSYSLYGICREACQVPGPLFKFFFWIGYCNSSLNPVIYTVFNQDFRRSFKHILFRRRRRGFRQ

[9] = biological target: 5-hydroxytryptamine receptor 6 (Homo sapiens) (UniProt P50406); assay: Displacement of [3H]LSD from human 5HT6 receptor expressed in CHO cells at 1 uM by scintillation counting analysis; assay type: cell-based; method in brief: as §1
[10] = biological target: T3, 5-hydroxytryptamine receptor 1A (Homo sapiens) (UniProt P08908); assay: Displacement of [3H]-8-OH-DPAT from human cloned 5HT1A receptor expressed in HEK293 cells at 1 uM by scintillation counting analysis; assay type: cell-based; method in brief: as §1
T3 sequence (whole entry): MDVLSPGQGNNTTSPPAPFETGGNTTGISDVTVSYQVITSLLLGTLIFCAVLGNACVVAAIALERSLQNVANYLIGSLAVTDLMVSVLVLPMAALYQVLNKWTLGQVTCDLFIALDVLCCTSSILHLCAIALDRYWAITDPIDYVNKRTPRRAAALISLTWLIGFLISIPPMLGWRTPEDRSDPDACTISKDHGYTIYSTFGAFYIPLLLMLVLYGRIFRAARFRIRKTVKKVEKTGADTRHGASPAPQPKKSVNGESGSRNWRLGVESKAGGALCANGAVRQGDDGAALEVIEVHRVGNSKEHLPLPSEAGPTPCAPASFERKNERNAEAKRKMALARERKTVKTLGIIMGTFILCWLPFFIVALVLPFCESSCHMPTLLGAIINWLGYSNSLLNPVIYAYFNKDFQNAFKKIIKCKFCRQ

[11] = biological target: Adrenergic receptor alpha-1 (Homo sapiens) (UniProt P35348+P25100+P35368); assay: Displacement of [3H]prazosin from human alpha1-adrenergic receptor expressed in CHO cells at 1 uM by scintillation counting analysis; assay type: cell-based; method in brief: as §1
[12] = biological target: D(2) dopamine receptor (Homo sapiens) (UniProt P14416); assay: Displacement of [3H]methylspiperione from human D2 receptor expressed in CHO cells at 1 uM by scintillation counting analysis; assay type: cell-based; method in brief: as §1
D(2) dopamine receptor (Homo sapiens), sequence (P14416 whole entry): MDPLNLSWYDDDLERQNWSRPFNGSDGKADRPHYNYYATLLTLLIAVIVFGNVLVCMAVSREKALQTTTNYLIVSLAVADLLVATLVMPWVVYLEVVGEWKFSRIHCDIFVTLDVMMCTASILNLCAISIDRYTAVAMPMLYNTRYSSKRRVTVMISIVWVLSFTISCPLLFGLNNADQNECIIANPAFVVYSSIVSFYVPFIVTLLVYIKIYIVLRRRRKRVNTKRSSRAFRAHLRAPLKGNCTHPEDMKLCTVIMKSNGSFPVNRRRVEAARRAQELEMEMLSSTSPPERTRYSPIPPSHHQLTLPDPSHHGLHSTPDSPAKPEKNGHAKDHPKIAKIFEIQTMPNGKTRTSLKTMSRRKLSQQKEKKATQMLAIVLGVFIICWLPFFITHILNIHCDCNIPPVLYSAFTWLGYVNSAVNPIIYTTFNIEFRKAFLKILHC

D(1A) dopamine receptor (Homo sapiens), sequence (P21728 whole entry): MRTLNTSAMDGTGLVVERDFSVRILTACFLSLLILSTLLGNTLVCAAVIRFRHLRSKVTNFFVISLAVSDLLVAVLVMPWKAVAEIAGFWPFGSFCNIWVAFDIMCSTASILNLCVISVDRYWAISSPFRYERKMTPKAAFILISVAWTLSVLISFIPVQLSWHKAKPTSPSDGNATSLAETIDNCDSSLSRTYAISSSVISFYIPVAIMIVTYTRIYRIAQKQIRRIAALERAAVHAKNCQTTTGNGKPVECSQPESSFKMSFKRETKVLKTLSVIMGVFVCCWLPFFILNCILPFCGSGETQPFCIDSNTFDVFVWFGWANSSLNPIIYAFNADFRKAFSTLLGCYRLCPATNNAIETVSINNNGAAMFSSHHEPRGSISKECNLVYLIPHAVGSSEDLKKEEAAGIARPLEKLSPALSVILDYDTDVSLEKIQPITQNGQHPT
Histamine H1 receptor (Homo sapiens), sequence (P35367 whole entry): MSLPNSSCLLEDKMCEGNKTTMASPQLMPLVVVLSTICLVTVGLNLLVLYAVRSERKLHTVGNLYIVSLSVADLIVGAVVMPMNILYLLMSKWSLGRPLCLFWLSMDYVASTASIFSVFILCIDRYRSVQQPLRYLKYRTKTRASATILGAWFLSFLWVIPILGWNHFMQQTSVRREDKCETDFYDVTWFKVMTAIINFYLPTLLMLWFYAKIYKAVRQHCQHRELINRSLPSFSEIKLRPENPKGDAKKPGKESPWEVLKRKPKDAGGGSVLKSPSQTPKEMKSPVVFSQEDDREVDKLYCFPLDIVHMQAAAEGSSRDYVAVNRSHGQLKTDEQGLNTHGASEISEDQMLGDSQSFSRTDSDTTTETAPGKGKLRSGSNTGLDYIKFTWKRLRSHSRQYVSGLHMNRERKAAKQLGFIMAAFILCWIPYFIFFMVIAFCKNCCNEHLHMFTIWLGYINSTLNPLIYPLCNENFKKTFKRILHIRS
D(2) dopamine receptor, sequence (P61169 whole entry): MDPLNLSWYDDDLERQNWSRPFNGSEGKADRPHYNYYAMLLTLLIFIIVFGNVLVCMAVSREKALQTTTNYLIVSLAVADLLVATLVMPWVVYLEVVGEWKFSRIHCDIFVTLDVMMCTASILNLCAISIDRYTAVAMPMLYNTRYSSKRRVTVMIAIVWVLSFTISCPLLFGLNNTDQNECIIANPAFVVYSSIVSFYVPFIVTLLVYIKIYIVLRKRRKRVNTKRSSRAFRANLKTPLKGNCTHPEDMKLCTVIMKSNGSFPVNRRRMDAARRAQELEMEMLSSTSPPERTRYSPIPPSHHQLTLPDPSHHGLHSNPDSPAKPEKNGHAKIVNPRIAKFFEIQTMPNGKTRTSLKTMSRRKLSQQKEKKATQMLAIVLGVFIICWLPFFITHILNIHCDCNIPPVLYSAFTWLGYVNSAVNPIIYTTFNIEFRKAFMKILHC
5-hydroxytryptamine receptor 6 (Homo sapiens), sequence (P50406 whole entry): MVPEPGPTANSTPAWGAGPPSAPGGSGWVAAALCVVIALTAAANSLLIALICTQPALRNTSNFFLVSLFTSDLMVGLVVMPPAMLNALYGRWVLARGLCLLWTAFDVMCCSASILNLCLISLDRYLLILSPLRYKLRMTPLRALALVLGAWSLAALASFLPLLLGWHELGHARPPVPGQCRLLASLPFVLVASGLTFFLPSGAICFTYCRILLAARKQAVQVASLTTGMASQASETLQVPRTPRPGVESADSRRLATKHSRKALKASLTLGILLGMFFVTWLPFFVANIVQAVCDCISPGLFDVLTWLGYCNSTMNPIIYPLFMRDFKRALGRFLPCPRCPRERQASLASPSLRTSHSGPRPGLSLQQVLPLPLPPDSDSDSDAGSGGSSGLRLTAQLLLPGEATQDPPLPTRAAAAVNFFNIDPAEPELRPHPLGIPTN
5-hydroxytryptamine receptor 7 (Homo sapiens), sequence (P34969 whole entry): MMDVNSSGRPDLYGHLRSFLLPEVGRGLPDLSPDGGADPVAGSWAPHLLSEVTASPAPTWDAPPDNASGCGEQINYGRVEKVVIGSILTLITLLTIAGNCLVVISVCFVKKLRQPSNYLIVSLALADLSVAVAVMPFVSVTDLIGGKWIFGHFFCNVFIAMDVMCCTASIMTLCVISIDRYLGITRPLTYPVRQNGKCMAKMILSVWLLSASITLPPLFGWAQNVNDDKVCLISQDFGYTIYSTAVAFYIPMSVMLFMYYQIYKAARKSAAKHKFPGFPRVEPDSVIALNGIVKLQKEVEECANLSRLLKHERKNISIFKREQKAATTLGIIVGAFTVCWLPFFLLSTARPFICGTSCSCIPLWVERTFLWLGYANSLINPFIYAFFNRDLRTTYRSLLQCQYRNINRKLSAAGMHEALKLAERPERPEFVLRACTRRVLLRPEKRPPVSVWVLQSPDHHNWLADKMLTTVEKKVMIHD
5-hydroxytryptamine receptor 2A (Homo sapiens), sequence (P28223 whole entry): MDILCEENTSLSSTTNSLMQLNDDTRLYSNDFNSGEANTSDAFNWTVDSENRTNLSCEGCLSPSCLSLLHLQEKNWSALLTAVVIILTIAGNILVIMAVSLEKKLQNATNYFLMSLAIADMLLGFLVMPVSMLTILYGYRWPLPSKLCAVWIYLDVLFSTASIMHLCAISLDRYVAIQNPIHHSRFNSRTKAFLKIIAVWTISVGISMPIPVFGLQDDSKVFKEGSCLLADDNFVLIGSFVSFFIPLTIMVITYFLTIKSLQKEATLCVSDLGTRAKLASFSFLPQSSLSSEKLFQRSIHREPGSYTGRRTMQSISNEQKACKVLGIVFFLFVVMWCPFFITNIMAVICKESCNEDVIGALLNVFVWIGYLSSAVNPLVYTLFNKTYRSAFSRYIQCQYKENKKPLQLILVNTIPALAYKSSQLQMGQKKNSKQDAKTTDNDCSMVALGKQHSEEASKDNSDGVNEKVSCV
D(3) dopamine receptor (Homo sapiens), sequence (P35462 whole entry): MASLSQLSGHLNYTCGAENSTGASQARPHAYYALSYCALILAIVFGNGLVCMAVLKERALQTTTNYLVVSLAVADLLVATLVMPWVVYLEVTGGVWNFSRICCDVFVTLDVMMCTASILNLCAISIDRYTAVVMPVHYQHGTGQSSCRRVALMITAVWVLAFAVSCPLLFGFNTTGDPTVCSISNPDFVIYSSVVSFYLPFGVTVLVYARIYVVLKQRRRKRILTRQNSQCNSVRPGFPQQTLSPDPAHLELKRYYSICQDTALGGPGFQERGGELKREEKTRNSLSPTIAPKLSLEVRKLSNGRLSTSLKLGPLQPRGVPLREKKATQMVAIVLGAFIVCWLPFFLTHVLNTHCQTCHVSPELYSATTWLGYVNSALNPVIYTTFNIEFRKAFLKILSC
5-hydroxytryptamine receptor 7, sequence (P32305 whole entry): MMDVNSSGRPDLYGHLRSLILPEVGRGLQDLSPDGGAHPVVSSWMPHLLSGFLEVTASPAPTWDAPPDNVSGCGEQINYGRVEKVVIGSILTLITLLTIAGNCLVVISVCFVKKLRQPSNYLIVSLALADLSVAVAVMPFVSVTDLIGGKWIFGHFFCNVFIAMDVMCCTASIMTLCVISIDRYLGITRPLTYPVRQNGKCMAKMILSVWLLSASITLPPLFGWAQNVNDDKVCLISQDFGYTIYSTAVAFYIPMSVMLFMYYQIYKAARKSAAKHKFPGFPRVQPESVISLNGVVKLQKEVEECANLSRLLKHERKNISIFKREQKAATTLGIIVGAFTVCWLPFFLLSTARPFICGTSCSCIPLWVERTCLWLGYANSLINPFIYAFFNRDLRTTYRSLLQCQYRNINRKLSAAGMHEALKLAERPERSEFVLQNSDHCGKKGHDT

SMILES	pKi (D(2) dopamine receptor)	inhibition [1]	inhibition [2]	inhibition [3]	inhibition [4]	inhibition [5]	inhibition [6]	pKi [7]	inhibition [8]	inhibition [9]	inhibition [10]	inhibition [11]	inhibition [12]
COc1ccccc1N1CCN(CCCCN2C(=O)NC3(CCc4ccccc43)C2=O)CC1 (configuration not stated)	6.98	98%	100%	21%	94%	96%	68%	7.15	101%	3%	103%	98%	96%
COc1ccccc1N1CCN(CCCCN2C(=O)NC3(CCCc4ccccc43)C2=O)CC1 (configuration not stated)	7.23	99%	69%	24%	99%	94%	87%	7.33	101%	29%	98%	99%	97%
O=C1NC2(CCc3ccccc32)C(=O)N1CCCCN1CCN(c2cccc(Cl)c2)CC1 (configuration not stated)	6.27	99%	98%	61%	101%	97%	91%	7.57	97%	23%	103%	96%	75%
O=C1NC2(CCCc3ccccc32)C(=O)N1CCCCN1CCN(c2cccc(Cl)c2)CC1 (configuration not stated)	5.96	100%	95%	61%	102%	93%	95%	7.43	99%	37%	99%	94%	77%
